Results collected from several papers.
Target: Glycogen synthase kinase-3 alpha (GSK3A, Homo sapiens, UniProt P49840)

Compound | effect on | technique | tested at | remaining binding [%]
O=C(NCCCN1CCOCC1)c1ccc(Nc2ncc(Cl)c(-c3ccc(Cl)s3)n2)cc1 | binding | competition with immobilised ligand | 1 µM | 43
O=C(Nc1cccnn1)N1CCC(=Cc2cccc(Oc3ccc(C(F)(F)F)cn3)c2)CC1 | cell-free assay | competition with immobilised ligand | 1 µM | 100
N[C@@H]1CCN(c2nccc(-c3cnn4ncccc34)n2)C1 | binding | – | 1 µM | 100
O=C(NCc1ncc(C(F)(F)F)cc1Cl)c1ccc2c(c1)C1(CCS(=O)(=O)CC1)[C@H](C1CC1)N2S(=O)(=O)c1ccc(F)cc1 | cell-free assay | competition with immobilised ligand | 1 µM | 100
COc1ncc2cc3ccccc3nc2c1C#N | cell-free assay | competition with immobilised ligand | 5 µM | 94
CN(CCCC(F)(F)F)c1nccc(-c2cnn3ncccc23)n1 | binding | – | 1 µM | 100
C=CC(=O)N1CCC(C(=O)NCC(=O)N2CCN(c3nc(-c4cnc(N)nc4C(F)F)nc(N4CCOCC4)n3)CC2)CC1 | binding | competition with immobilised ligand | 1 µM | 92
COc1ccc2c(O[C@@H]3C[C@H]4C(=O)N[C@]5(C(=O)O)CC5/C=C\CCCCC[C@H](NC(=O)OC5CCCC5)C(=O)N4C3)cc(-c3csc(NC(=O)C(C)C)n3)nc2c1C (some centres unmarked) | cell-free assay | competition with immobilised ligand | 1 µM | 100
O=C(NCCCN1CCOCC1)c1ccc(Nc2nccc(-c3cc4ccccc4s3)n2)cc1 | binding | competition with immobilised ligand | 1 µM | 92
O=C(NC[C@@H]1[C@H]2CN(C(=O)OCc3cc(C(F)(F)F)cc(C(F)(F)F)c3)C[C@@H]12)c1ccc2[nH]nnc2c1 | cell-free assay | competition with immobilised ligand | 1 µM | 99
C[C@H]1CCN(c2nccc(-c3cnn4ncccc34)n2)C1 | binding | – | 1 µM | 85
O=C(c1ccc(Nc2ncc(Cl)c(-c3ccc(Cl)s3)n2)cc1)N1CCC(N2CCCC2)CC1 | binding | competition with immobilised ligand | 1 µM | 22
Cc1cnn2ncc(-c3ccnc(N(C)C)n3)c2c1 | binding | – | 1 µM | 96
COc1cnc(Nc2cccc(S(N)(=O)=O)c2)nc1N1CCN(c2ccccc2)C(=O)C1 | binding | competition with immobilised ligand | 1 µM | 90
CN(C)C(=O)Cn1cc(-c2nc([C@@](C)(c3ccc(-c4cnc(N)nc4)cc3)C3CC3)no2)cn1 | cell-free assay | competition with immobilised ligand | 1 µM | 100
O=C(NCC1CCOCC1)c1n[nH]cc1NC(=O)c1c(F)cccc1F | binding | competition with immobilised ligand | 1 µM | 0
CNC(=O)[C@@H]1CC[C@@H](n2c(-c3ccc4cnccc4c3)nc3ccc(C(=O)NCc4cccc(C(N)=O)c4)cc32)C1 | binding | competition with immobilised ligand | 1 µM | 85
c1cnn2ncc(-c3ccnc(N4CCC45COC5)n3)c2c1 | binding | – | 1 µM | 100
C[C@H](NC(=O)c1cnc2n1[C@](C)(Cc1ccc(C#N)cc1)C(=O)N2c1cc(Cl)c(F)c(Cl)c1)C(=O)NC1(c2ccccn2)CC1 | cell-free assay | competition with immobilised ligand | 1 µM | 100
C[C@@H](c1ccc(-n2cnc3c(N)ncnc32)cc1)N1CCc2nn(C)c(Cc3ccccc3)c2C1=O | binding | competition with immobilised ligand | 0.1 µM | 72
